Screens from PubChem BioAssay.
Shown are actives, neighbours in structure and some others; about 3.9% of the full set was active somewhere.
HCV NS3 hel inh – blocks Hepatitis C virus NS3 helicase unwinding | NS3 helicase DNA unwinding, Cy5 molecular beacon fluorescence | inhibition, % at 10.9 µM | 290,000 tested, 0.56% active;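 active = inhibition above the mean of all tested compounds plus 3 SD, set per campaign, cut at about 35% in these data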
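Compound dosing – single dose, 10.9 µM nominal final, DMSO 0.8% final · System – NS3 helicase fragment of HCV · Buffer or medium – MOPS pH 6.5, MgCl2, DTT, Tween20, BSA · Signal – Cy5 beacon fluorescence read at start and 1 h · Also added – annealed dual-labelled DNA beacon duplex, ATP-started · Schedule – 1 h at 25 °C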
HSF1 inh – HSF1 inhibition; NIH3T3-HGL HSE-luciferase, MG132-induced, luminescence 8 h; stronger effect = lower value; activity change, negative = inhibition, % at 7.5 µM (by protocol); 300,000 tested, 0.77% active; AID 2098;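 active = more than half of replicate wells show activity change below -50%, luminescence cut by over half; inconclusive = some wells, but at most half, below -50%; inactive = no replicate well below -50%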;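 note: luciferase reports HSF-1 transcriptional activity via heat shock element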
DNA FID counter – counter-screen for HCV NS3 helicase inhibitors: DNA intercalator displacement | inhibition, % at 7.9 µM | DNA fluorescent intercalator displacement, fluorescence | AID 1845 | 290,000 tested, 0.17% active; in the data active = inhibition above about 37%;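 note: higher means more ethidium bromide displaced from hairpin DNA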
HSF-1 act – increases HSF-1 driven luciferase reporter signal; NIH3T3-HGL HSF-1 luciferase reporter, MG132, 8 h; 100% = twice DMSO control signal; activation, % at 9 µM; 300,000 tested, 1.7% active;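 active = mean replicate activation of at least 50% with a set share of replicates each reaching 50%; inconclusive = only one of those two conditions met; inactive = mean below 50% and too few replicates reaching it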
HSP90 inh – HSP90 refolding inhibition in rabbit reticulocyte lysate; luciferase refolding luminescence, 3 h; inhibition, % at 5.6 µM; 290,000 tested, 0.91% active; AID 1789;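 active = inhibition above the screen-wide mean plus 3 SD, computed separately per campaign, cut at about 16% in these data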;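 note: inhibitors lower the luminescence because luciferase stays unfolded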
core dimer inh – HCV core protein dimerization inhibition | TR-FRET GST/Flag-core106 dimerization, 1536-well | AID 1899 | inhibition, % at 5 µM | 300,000 tested, 0.33% active;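 active = inhibition above the mean of all tested compounds plus 3 SD, set per screening campaign, cut at about 45% in these data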
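System – GST-tagged and Flag-tagged HCV core protein residues 1-106 · Repeats – one well for each compound · Technique – TR-FRET 671 and 617 nm emission · Doses – one concentration, 5 µM, in 0.5% DMSO · Times – 4 h, 22.5 °C incubation · Also added – Eu donor and XL665 acceptor anti-tag antibodies · Measure – percent inhibition of core106 dimerization signal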
Numbers stand for hits; i = inactive; ? = inconclusive; nt = no result given.

SMILES	HCV NS3 hel inh	HSF1 inh	DNA FID counter	HSF-1 act	HSP90 inh	core dimer inh
CC(Cl)C(=O)Nc1c2c(nn1-c1ccccc1)CSC2 (stereo unspecified)	i	i	i	i	i	i
COc1ccccc1-c1c(C#N)c(N)nc2c1CCc1ccccc1-2	i	i	i	59.7	i	i
CCOC(=O)Cc1csc(NC(=O)c2ccoc2C)n1	i	i	i	57.4	i	i
Cc1ccc(C=C2C(=O)c3ccccc3C2=O)s1	i	i	i	i	i	i
CCn1nc(C)c(C2C(C#N)=C(N)OC3=C2C(=O)CC(C)(C)C3)c1C (stereo unspecified)	i	i	i	i	i	i
Cc1ccc(S(=O)(=O)/N=C2/NC(=O)/C(=C\c3cc(Br)cc(Br)c3O)S2)cc1	i	nt	44	nt	i	nt
O=C1CC(c2ccc(O)c(O)c2)Oc2cc(O)cc(O)c21 (stereo unspecified)	nt	i	nt	i	nt	i
CCOc1ccccc1Nc1nnc(SCc2nnc(-c3cc(OC)c(OC)c(OC)c3)o2)s1	i	-74	i	i	i	i
Cc1ccc(S(=O)(=O)N2CCOCC2)cc1NC(=O)COC(=O)CCOc1ccc(C(C)(C)C)cc1	nt	i	nt	i	nt	i
COc1ccc(Nc2nc(N)nc(CSc3nccn3C)n2)cc1	i	i	i	55	i	i
CCOC(=O)c1cn2nc(Oc3ccccc3)ccc2n1	i	i	i	i	i	i
CCN(CC)S(=O)(=O)c1ccc2[nH]cc(C(=O)NC3CC3)c(=O)c2c1	i	i	i	i	i	i
COC(=O)CSc1ncnc2c1sc1nc3c(cc12)COC(C)(C)C3	i	i	i	i	i	i
O=C(c1cccc(-c2nnc(-c3ccccc3)o2)c1)N1CCCCCC1	i	i	i	i	i	i
CCCSc1nc(=S)n(Cc2ccccc2)c(C)c1C(C)=O	i	i	i	i	i	i
Cc1cccc(OCCCC(=O)Nc2nccs2)c1	i	i	i	67	i	i
CC(=O)N1c2ccc(C)cc2C(c2ccccc2)CC1C (stereo unspecified)	i	i	i	58	i	i
COc1ccc(-n2cc(CNCCc3cnc[nH]3)c(-c3cccc(F)c3)n2)cc1	i	i	i	i	i	i
Cc1cccc(NC(=S)/N=C(\N)Nc2nc(C)c3ccc(C)cc3n2)c1	i	i	i	i	i	48
COc1cc(C(=O)NNc2nc3cc4c(cc3s2)OCO4)cc(OC)c1OC	i	i	i	62.2	i	i
COc1ccc(/C=C2\SC(=S)N(NC(=O)c3ccncc3)C2=O)cc1OC	i	i	i	i	i	i
Cc1cc(CC(C)C)n(-c2nc3ccccc3c(=O)n2OCC(=O)N(C)C)n1	i	nt	i	nt	i	i
O=C(Nc1ncc(Cc2ccccc2Cl)s1)C1CCCO1 (stereo unspecified)	i	i	i	75	i	i
COc1ccc(NC(=O)CN(C)S(=O)(=O)c2ccc3c(c2)CC(C)N3C(C)=O)c(OC)c1 (stereo unspecified)	i	i	i	i	i	i
Cc1ccc2c(c1)N(C(=O)CCC(=O)NCc1ccccc1)CC(C)O2 (stereo unspecified)	i	i	i	i	i	i
SMILES	HCV NS3 hel inh	HSF1 inh	DNA FID counter	HSF-1 act	HSP90 inh	core dimer inh
CN(C)N1C(N)=C(C#N)C(c2ccc3c(c2)OCO3)C2=C1CCCC2=O (stereo unspecified)	i	i	i	i	i	i
Cn1c(=O)c(=O)n(C)c2cc(S(=O)(=O)Nc3ccc4c(c3)OCCO4)ccc21	i	-60	i	i	i	i
Oc1ccc(/C=N/Nc2ccc(Cl)nn2)cc1O	i	i	i	i	i	i
COc1ccc(N=Cc2c(O)ccc3ccccc23)cc1	i	-58.4	i	i	i	i
Cc1ncc([N+](=O)[O-])n1CC(=O)NCCc1ccccc1	i	-62	i	i	i	i
Cc1ccc(-c2nc(CS(=O)(=O)CC(=O)NCCCN(Cc3ccccc3)C(C)C)c(C)o2)cc1	i	i	37	i	i	i
Cc1cc(NC(=O)OC2CCCCC2)ccc1[N+](=O)[O-]	i	i	i	71	i	i
COc1ccc(NC(=O)c2ccc3c(=O)n(-c4ccc(OC)cc4OC)c(=S)[nH]c3c2)cc1	i	i	i	i	i	i
Cn1nnnc1SCc1nc2scc(-c3ccccc3)c2c(=O)[nH]1	i	i	i	i	i	i
Nc1nc(Oc2ccc(F)cc2)c(Br)c(=O)[nH]1	i	-64	i	i	i	i
CCOC(=O)C(=CNc1ccc(C#N)cc1)C(=O)OCC	i	i	i	60	i	i
Oc1cc(NCc2cccnc2)ccc1-c1nc2ccccc2o1	i	i	i	59	i	i
CCOC(=O)Cc1csc(NC(=O)c2c(O)c3ccccc3n(CC(C)C)c2=O)n1	i	i	i	55.9	i	i
Cc1sc2nc(CSc3ccc([N+](=O)[O-])cc3)[nH]c(=O)c2c1C	i	i	i	i	i	i
O=C1CC(c2ccccc2Cl)=NN(c2ncnc3ccccc23)C1=O	i	i	i	i	i	i
CCOC(=O)c1nnn(CC(=O)NC(=O)Nc2ccc(F)cc2)c1C(=O)OCC	i	-72	i	i	i	i
O=C(NCc1cccs1)c1cc2c(s1)CCCC2	i	i	i	i	i	i
CC1CC(C(=O)Nc2ccccc2)C(=O)O1 (stereo unspecified)	nt	i	nt	i	nt	i
CN(CCc1ccccc1)C(=O)c1cc(COc2cccc(C(F)(F)F)c2)on1	i	i	i	185.7	i	nt
O=[N+]([O-])c1ccc(N2CCOCC2)cc1NCc1ccccc1	i	nt	i	nt	i	i
CC1(C)CC(=O)c2c(O)cc(OCc3ccc([N+](=O)[O-])cc3)cc2O1	i	i	i	95	i	i
CCOc1cccc(=O)c2c(C)n(Cc3ccco3)c(C)c12	i	i	i	i	i	i
COc1ccccc1-c1nnc(SCC(=O)Nc2ccc3[nH]c(=O)[nH]c3c2)n1N	nt	i	nt	i	nt	i
Cc1c(-c2nc(N)nc(Nc3ccccc3)n2)oc2ccccc12	i	i	i	76	i	i
Cc1cc(=O)n2[nH]c(=O)c(N=Nc3ccccc3)c2[nH]1	i	-64	i	i	i	i
SMILES	HCV NS3 hel inh	HSF1 inh	DNA FID counter	HSF-1 act	HSP90 inh	core dimer inh
COC(=O)Cc1cn(-c2ncc(C(F)(F)F)cc2Cl)c2ccccc12	i	i	i	i	i	i
Cn1c(=O)cc(SCC(=O)N2CCOCC2)c2ccc(Cl)cc21	i	i	i	97.8	i	i
COc1cc(-c2nnc(CSc3nnc(Nc4ccc(C(C)C)cc4)s3)o2)cc(OC)c1OC	i	i	i	56	i	i
COc1ccc(-c2noc(CN(C(=O)c3ccc4c(c3)OCO4)C(C)C)n2)cc1OC	nt	i	nt	i	nt	i
O=C1/C(=C\c2ccc(Br)o2)SC(=Nc2ccccc2)N1c1ccccc1	i	i	i	i	i	59
Cc1ccc(C(C)NC(=O)Cc2cccs2)cc1C (stereo unspecified)	i	i	i	i	i	i
